ChEMBL document CHEMBL1828575, “Design, synthesis and antiproliferative activities of biarylolefins based on polyhydroxylated and carbohydrate scaffolds” (Eur J Med Chem, 2011)

Legend:
Assay type in all cases: functional
UACC-257 = experiment: Cytotoxicity against human UACC257 cells assessed as cellular growth at 10 uM after 48 hrs by SRB assay
Method in brief: (§1)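 NCI-60 panel lines grown in RPMI 1640 with 5% FBS and 2 mM L-glutamine. Plated at 5000–40,000 cells/well and preincubated 24 h at 37 °C, 5% CO₂, with time-zero plates fixed in TCA. Compounds, dissolved in DMSO and diluted in medium, were applied for 48 h. Cells were TCA-fixed (10% final for adherent, 16% for suspension) and stained with 0.4% SRB in 1% acetic acid. Dye was solubilised in 10 mM Tris base and read at 515 nm; growth was expressed as a percentage of untreated control.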

SN12C = experiment: Cytotoxicity against human SN12C cells assessed as cellular growth at 10 uM after 48 hrs by SRB assay; method in brief: as §1
MDA-MB-435 = experiment: Antitumor activity against human MDA-MB-435 cells after 48 hrs by SRB assay; conditions: MDA-MB-435, 48 h
Method in brief: (§2)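 NCI60 panel in RPMI 1640 with 5% FBS and 2 mM L-glutamine. Cells were plated at 5000–40,000/well by doubling time, held 24 h, then time-zero plates were TCA-fixed. Five concentrations (10-fold or half-log dilutions of DMSO stocks) were applied for 48 h at 37 °C, 5% CO2. Cells were fixed with cold TCA (10% final adherent, 16% suspension) and stained with 0.4% SRB. Bound dye was dissolved in 10 mM Tris and read at 515 nm. GI50, TGI and LC50 were calculated per line.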

UO-31 = experiment: Antitumor activity against human UO31 cells after 48 hrs by SRB assay; conditions: UO-31, 48 h
Method in brief: (§3)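 NCI60 panel cells grown in RPMI 1640 with 5% FBS and 2 mM L-glutamine, plated at 5000–40,000 cells/well and preincubated 24 h at 37 °C, 5% CO₂. Compound was added from DMSO at five concentrations, 10-fold or 1/2 log dilutions, then incubated 48 h.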

SK-MEL-2 = experiment: Cytotoxicity against human SK-MEL-2 cells assessed as cellular growth at 10 uM after 48 hrs by SRB assay; method in brief: as §1
NCI-H23 = experiment: Cytotoxicity against human NCI-H23 cells assessed as cellular growth at 10 uM after 48 hrs by SRB assay; method in brief: as §1
BT-549 = experiment: Antitumor activity against human BT549 cells after 48 hrs by SRB assay; conditions: BT-549, 48 h
Method in brief: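 NCI60 screen: cells grown in RPMI 1640 with 5% FBS and 2 mM L-glutamine, plated at 5000–40,000 cells/well by doubling time, preincubated 24 h at 37 °C with 5% CO2. Compounds were diluted from DMSO stocks and given for 48 h, at five concentrations for dose response. A time-zero plate was TCA-fixed. Cells were TCA-fixed, stained with 0.4% SRB and read at 515 nm, with growth expressed relative to untreated controls.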

MDA-MB-231 = experiment: Cytotoxicity against human MDA-MB-231 cells assessed as cellular growth at 10 uM after 48 hrs by SRB assay; method in brief: as §1
T47D [1] = experiment: Antitumor activity against human T47D cells after 48 hrs by SRB assay; method in brief: as §3
Malme-3M = experiment: Antitumor activity against human MALME-3M cells after 48 hrs by SRB assay; method in brief: as §2
EKVX = experiment: Cytotoxicity against human EKVX cells assessed as cellular growth at 10 uM after 48 hrs by SRB assay
Method in brief: (§4)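 NCI60 single-dose screen of cells in RPMI 1640 with 5% FBS and 2 mM L-glutamine, preincubated 24 h at 37 °C, 5% CO₂. Cells were then exposed 48 h to compound added from DMSO stock. TCA-fixed, stained with 0.4% SRB in 1% acetic acid, dye solubilised in 10 mM Tris base and read at 515 nm. Growth is given as percent of untreated control.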

OVCAR-3 = experiment: Antitumor activity against human OVCAR3 cells after 48 hrs by SRB assay; conditions: OVCAR-3, 48 h; method in brief: as §2
LOX IMVI = experiment: Cytotoxicity against human LOXIMVI cells assessed as cellular growth at 10 uM after 48 hrs by SRB assay; method in brief: as §4
SR = experiment: Cytotoxicity against human SR cells assessed as cellular growth at 10 uM after 48 hrs by SRB assay; method in brief: as §1
SNB-75 = experiment: Cytotoxicity against human SNB75 cells assessed as cellular growth at 10 uM after 48 hrs by SRB assay; method in brief: as §1
T47D [2] = experiment: Cytotoxicity against human T47D cells assessed as cellular growth at 10 uM after 48 hrs by SRB assay; method in brief: as §1
HL-60(TB) = experiment: Cytotoxicity against human HL-60(TB) cells assessed as cellular growth at 10 uM after 48 hrs by SRB assay
HOP-92 = experiment: Antitumor activity against human HOP92 cells after 48 hrs by SRB assay; conditions: HOP-92, 48 h; method in brief: as §2
KM12 = experiment: Antitumor activity against human KM12 cells after 48 hrs by SRB assay; conditions: KM12, 48 h; method in brief: as §2
SW-620 = experiment: Antitumor activity against human SW620 cells after 48 hrs by SRB assay; conditions: SW-620, 48 h; method in brief: as §3
[3] = read-out: LC50 (the source's name)
[4] = read-out: pLC50 (the source's name) (converted)

COc1ccc(/C(=C2/O[C@@H]([C@H]3COC(C)(C)O3)[C@H]3OC(C)(C)O[C@@H]23)c2cc(OC)c(OC)c(OC)c2)cc1O
Activity (UACC-257): 107.04%
Activity (SN12C): 57.72%
GI50 (MDA-MB-435): 1.48 µM
TGI (MDA-MB-435): 3.7 µM
CC50 (MDA-MB-435; [3]): > 100 µM
GI50 (UO-31; read-out: GI50): 7.53 µM
CC50 (UO-31; [3]): > 100 µM
TGI (UO-31; read-out: TGI): 77.8 µM
GI50 (UO-31; read-out: pGI50 (converted)): 7.59 µM
CC50 (UO-31; [4]): > 100 µM
TGI (UO-31; read-out: pTGI (converted)): 77.6 µM
Activity (SK-MEL-2): 103.26%
Activity (NCI-H23): 72.29%
GI50 (BT-549; read-out: GI50): 5.39 µM
CC50 (BT-549; [3]): > 100 µM
TGI (BT-549; read-out: TGI): > 100 µM
GI50 (BT-549; read-out: pGI50 (converted)): 5.37 µM
CC50 (BT-549; [4]): > 100 µM
TGI (BT-549; read-out: pTGI (converted)): > 100 µM
Activity (MDA-MB-231): 43.9%
GI50 (T47D [1]; read-out: GI50): 2.51 µM
CC50 (T47D [1]; [3]): > 100 µM
TGI (T47D [1]; read-out: TGI): > 100 µM
GI50 (T47D [1]; read-out: pGI50 (converted)): 25.1 µM
CC50 (T47D [1]; [4]): > 100 µM
TGI (T47D [1]; read-out: pTGI (converted)): > 100 µM
GI50 (Malme-3M): 5.46 µM
LC50 (concentration killing 50% of cells present at time zero) (Malme-3M): > 100 µM
TGI (Malme-3M): > 100 µM
Activity (EKVX): 90.16%
GI50 (OVCAR-3): 2.38 µM
TGI (OVCAR-3): 5.34 µM
CC50 (OVCAR-3; [3]): 22.9 µM
Activity (LOX IMVI): 36.94%
Activity (SR): 25.4%
Activity (SNB-75): 6.11%
Activity (T47D [2]): 120.98%
Activity (HL-60(TB)): 20.71%
GI50 (HOP-92): 5.45 µM
TGI (HOP-92): 31.8 µM
CC50 (HOP-92; [3]): > 100 µM
GI50 (KM12): 3.99 µM
LC50 (KM12): > 100 µM
TGI (KM12): > 100 µM
GI50 (SW-620; read-out: GI50): 4.05 µM
CC50 (SW-620; [3]): > 100 µM
TGI (SW-620; read-out: TGI): > 100 µM
GI50 (SW-620; read-out: pGI50 (converted)): 4.07 µM
CC50 (SW-620; [4]): > 100 µM
TGI (SW-620; read-out: pTGI): > 100 µM
